Measurements: ChEMBL document CHEMBL3739400, “Penicyclones A-E, Antibacterial Polyketides from the Deep-Sea-Derived Fungus Penicillium sp. F23-2” (J Nat Prod, 2015)
In brackets after ≈: the same amount, converted by molar mass.

What was measured:
[1] = Cytotoxicity against human Bel7402 cells assessed as reduction in cell viability by MTT assay; assay type: functional, cell-based; conditions: Bel-7402
How it was run: (§1)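 Cytotoxicity was measured by MTT assay on HeLa (human cervical cancer) and BEL-7402 (human hepatocellular carcinoma) cell lines, with doxorubicin as the positive control.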

A549 = test: Cytotoxicity against human A549 cells assessed as reduction in cell viability by sulforhodamine B assay; assay type: functional, cell-based
HEK293 = test: Cytotoxicity against HEK293 cells assessed as reduction in cell viability by sulforhodamine B assay; assay type: cell-based; conditions: Homo sapiens
[2] = Cytotoxicity against human HCT116 cells assessed as reduction in cell viability by sulforhodamine B assay; assay type: functional, cell-based; conditions: HCT-116
Staphylococcus aureus = test: Antibacterial activity against Staphylococcus aureus ATCC 6538 assessed as growth inhibition after 24 hrs by broth microdilution method; assay type: functional; conditions: ATCC 6538, 24 h
How it was run: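 Broth microdilution assay against Staphylococcus aureus, with penicillin G as the positive control.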

HeLa = test: Cytotoxicity against human HeLa cells assessed as reduction in cell viability by MTT assay; assay type: functional, cell-based; how it was run: as §1

| SMILES | MIC (Staphylococcus aureus) [µg/mL] | IC50 [1] [µM] | IC50 (A549) [µM] | IC50 (HEK293) [µM] | IC50 [2] [µM] | IC50 (HeLa) [µM] |
| --- | --- | --- | --- | --- | --- | --- |
| CC1=CC(=O)[C@](O)(CC[C@@H](C)C(=O)O)[C@H](O)[C@@H]1O | 1 (≈ 3.87 µM) | > 50 | > 50 | > 50 | > 50 | > 50 |
| COC(=O)[C@H](C)CC[C@@]1(O)C(=O)C=C(C)[C@@H](O)[C@H]1O | 0.9 (≈ 3.31 µM) | > 50 | > 50 | > 50 | > 50 | > 50 |
| CC1=CC(=O)[C@]2(CC/C(C)=C/CC(=O)O)O[C@@H]2[C@@H]1O | 0.8 (≈ 3 µM) | > 50 | > 50 | > 50 | > 50 | > 50 |

The next molecules have a lower MIC (Staphylococcus aureus) than those just listed; values first:

| MIC (Staphylococcus aureus) [µg/mL] | SMILES | IC50 [1] [µM] | IC50 (A549) [µM] | IC50 (HEK293) [µM] | IC50 [2] [µM] | IC50 (HeLa) [µM] |
| --- | --- | --- | --- | --- | --- | --- |
| 0.5 (≈ 1.88 µM) | CC1=CC(=O)[C@]2(C/C=C(\C)CCC(=O)O)O[C@@H]2[C@@H]1O | > 50 | > 50 | > 50 | > 50 | > 50 |
| 0.3 (≈ 1.25 µM) | CC1=CC(=O)[C@]2(CC[C@@H](C)C(=O)O2)[C@H](O)[C@@H]1O | > 50 | > 50 | > 50 | > 50 | > 50 |
